# Laboratory results: ChEMBL document CHEMBL1123026, “Preparation and antiarthritic and analgesic activity of 4,5-diaryl-2-(substituted thio)-1H-imidazoles and their sulfoxides and sulfones” (1985)
# Experiments:
# Type in all cases: functional
# Mus musculus [1] = assay: Effective dose by mouse phenyl-p-benzoquinone writhing (PQW)assay after peroral administration; activity value ranges from (2.3-15.7); settings: po
# Summary of the method: (§1)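 Fasted (17-21 h) female white mice, 5-20 per double-blind test, dosed orally with compound suspended in 1% methylcellulose. 0.20 mL aqueous 0.01% phenyl-p-benzoquinone given i.p. 6 min before a 10-min observation for stretching/writhing. ED50 (dose protecting 50% of mice) calculated by the moving-average method.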
# Mus musculus [2] = assay: Effective dose by mouse phenyl-p-benzoquinone writhing (PQW)assay after peroral administration; activity value ranges from (1.9-10.1); settings: po; summary of the method: as §1
# Mus musculus [3] = assay: Effective dose by mouse phenyl-p-benzoquinone writhing (PQW)assay after peroral administration; activity value ranges from (2.8-10.9); settings: po; summary of the method: as §1
# Rattus norvegicus [4] = assay: Effective dose determined against rat adjuvant arthritis after peroral administration; settings: po
# Summary of the method: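 Male Lewis rats (130-150 g) given 0.1 mL Mycobacterium butyricum adjuvant (5 mg/mL in mineral oil) s.c. into the right hind paw; arthritis developed for 2 weeks. Groups of 10 matched for severity were dosed orally by gavage in PVA-acacia vehicle (10 mL/kg) for 7 days. Uninjected left paw volume was measured the day after the last dose. Percent decrease was calculated vs arthritic and nonarthritic controls. ED50 was read from a visually fitted semilog dose-response line.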
# Mus musculus [5] = assay: Effective dose by mouse phenyl-p-benzoquinone writhing (PQW)assay after peroral administration; activity value ranges from (3.1 - 39.5); settings: po; summary of the method: as §1
# Mus musculus [6] = assay: Effective dose by mouse phenyl-p-benzoquinone writhing (PQW)assay after peroral administration; activity value ranges from (0.028-0.065); settings: po
# Mus musculus [7] = assay: Effective dose determined by mouse phenyl-p-benzoquinone writhing (PQW) assay after peroral administration; settings: po; summary of the method: as §1
# Rattus norvegicus [8] = assay: Decrease in paw volume by the effect of compound at a dose of 75 mg/kg, highest dose (75 mg/kg)
# Summary of the method: (§2)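 Male Lewis rats (130-150 g) got 0.1 mL adjuvant (heat-killed Mycobacterium butyricum, 5 mg/mL in mineral oil) subplantar in the right hind paw and were left 2 weeks. Groups of 10 matched for severity were dosed orally by gavage (PVA-acacia vehicle, 10 mL/kg) for 7 days. Uninjected left hind paw volume was read the next day. % decrease = (arthritic control − treated)/(arthritic − nonarthritic control) × 100; Student's t-test.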
# Mus musculus [9] = assay: Effective dose by mouse phenyl-p-benzoquinone writhing (PQW)assay after peroral administration; 6.5-42.8; settings: po
# Mus musculus [10] = assay: Effective dose by mouse phenyl-p-benzoquinone writhing (PQW)assay after peroral administration; 14.9-77.8; settings: po
# Mus musculus [11] = assay: Effective dose by mouse phenyl-p-benzoquinone writhing (PQW)assay after peroral administration; 5.3-45.9; settings: po
# Mus musculus [12] = assay: Effective dose by mouse phenyl-p-benzoquinone writhing (PQW)assay after peroral administration; activity value ranges from (25.5-94.1); settings: po; summary of the method: as §1
# Rattus norvegicus [13] = assay: Decrease in paw volume by the effect of compound at a dose of 1 mg/kg; summary of the method: as §2
# Mus musculus [14] = assay: Effective dose by mouse phenyl-p-benzoquinone writhing (PQW)assay after peroral administration; activity value ranges from (6.0 - 18.0); settings: po; summary of the method: as §1
# Rattus norvegicus [15] = assay: Decrease in paw volume was evaluated at dose 10 mg/kg; summary of the method: as §2
# Mus musculus [16] = assay: Effective dose against mouse phenyl-p-benzoquinone writhing (PQW)assay, peroral administration; activity value ranges from (21.9-110); settings: po
# Mus musculus [17] = assay: Effective dose by mouse phenyl-p-benzoquinone writhing (PQW)assay after peroral administration; 51.5-243; settings: po
# Mus musculus [18] = assay: Effective dose by mouse phenyl-p-benzoquinone writhing (PQW)assay after peroral administration; activity value ranges from (15.7 - 101.9); settings: po; summary of the method: as §1
# Mus musculus [19] = assay: Effective dose by mouse phenyl-p-benzoquinone writhing (PQW)assay after peroral administration; 16.6-69.5; settings: po
# Mus musculus [20] = assay: Effective dose by mouse phenyl-p-benzoquinone writhing (PQW)assay after peroral administration; activity value ranges from (8.6 - 78.6); settings: po; summary of the method: as §1
# Rattus norvegicus [21] = assay: Decrease in paw volume by the effect of compound at a dose of 10 mg/kg; summary of the method: as §2
# Mus musculus [22] = assay: Effective dose by mouse phenyl-p-benzoquinone writhing (PQW)assay after peroral administration; activity value ranges from (10.9-125.8); settings: po; summary of the method: as §1
# Mus musculus [23] = assay: Effective dose by mouse phenyl-p-benzoquinone writhing (PQW)assay after peroral administration; 26.7-130; settings: po
# Mus musculus [24] = assay: Effective dose by mouse phenyl-p-benzoquinone writhing (PQW)assay after peroral administration; 0.16-0.57; settings: po
# Mus musculus [25] = assay: Effective dose by mouse phenyl-p-benzoquinone writhing (PQW)assay after peroral administration; activity value ranges from (5.9 - 17.1); settings: po; summary of the method: as §1
# Mus musculus [26] = assay: Effective dose by mouse phenyl-p-benzoquinone writhing (PQW)assay after peroral administration; activity value ranges from (22.9 - 118); settings: po; summary of the method: as §1
# Mus musculus [27] = assay: Effective dose by mouse phenyl-p-benzoquinone writhing (PQW)assay after peroral administration; activity value ranges from (2.7-11.8); settings: po; summary of the method: as §1
# Mus musculus [28] = assay: Effective dose by mouse phenyl-p-benzoquinone writhing (PQW)assay after peroral administration; activity value ranges from (0.48-1.53); settings: po
# Mus musculus [29] = assay: Effective dose by mouse phenyl-p-benzoquinone writhing (PQW)assay after peroral administration; activity value ranges from (0.05-0.27); settings: po
# Mus musculus [30] = assay: Effective dose by mouse phenyl-p-benzoquinone writhing (PQW)assay after peroral administration; 27.2-42.9; settings: po
smiles,measurement,setting,value
O=S(=O)(c1nc(-c2ccccc2)c(-c2ccccc2)[nH]1)C(F)F,ED50,Mus musculus [1],6 mg/kg
O=S(=O)(c1nc(-c2ccccc2Cl)c(-c2ccccc2Cl)[nH]1)C(F)(F)C(F)F,ED50,Mus musculus [2],4.4 mg/kg
Cc1ccc(-c2[nH]c(S(=O)(=O)C(F)(F)C(F)F)nc2-c2ccccc2)cc1,ED50,Mus musculus [3],5.5 mg/kg
same,ED50,Rattus norvegicus [4],0.8 mg/kg
[O-][S+](c1nc(-c2ccc(Cl)cc2)c(-c2ccc(Cl)cc2)[nH]1)C(F)(F)C(F)F (stereo not drawn),ED50,Mus musculus [5],11 mg/kg
same,ED50,Rattus norvegicus [4],0.22 mg/kg
COc1ccc(-c2nc(S(=O)(=O)C(F)(F)F)[nH]c2-c2ccc(OC)cc2)cc1,ED50,Mus musculus [6],0.043 mg/kg
CC[S+]([O-])c1nc(-c2ccccc2)c(-c2ccccc2)[nH]1 (stereo not drawn),ED50,Mus musculus [7],> 130 mg/kg
same,Decrease,Rattus norvegicus [8],44%
COc1ccc(-c2nc(S(=O)(=O)C(F)(F)C(F)I)[nH]c2-c2ccc(OC)cc2)cc1 (stereo not drawn),ED50,Mus musculus [9],16.7 mg/kg
same,ED50,Rattus norvegicus [4],5 mg/kg
C=CSc1nc(-c2ccc(OC)cc2)c(-c2ccc(OC)cc2)[nH]1,ED50,Mus musculus [10],34 mg/kg
same,ED50,Rattus norvegicus [4],12 mg/kg
Fc1ccc(-c2nc(SC(F)(F)F)[nH]c2-c2ccc(F)cc2)cc1,ED50,Mus musculus [11],15.6 mg/kg
same,ED50,Rattus norvegicus [4],0.035 mg/kg
Cc1ccc(-c2[nH]c(S(=O)(=O)C(F)(F)C(F)F)nc2-c2cccc(Cl)c2)cc1,ED50,Mus musculus [12],49 mg/kg
same,Decrease,Rattus norvegicus [13],36%
O=S(=O)(CC(F)(F)F)c1nc(-c2ccccc2)c(-c2ccccc2)[nH]1,ED50,Mus musculus [14],10.4 mg/kg
same,ED50,Rattus norvegicus [4],15 mg/kg
CCOc1ccc(-c2[nH]c(SC(F)(F)C(F)F)nc2-c2ccccc2)cc1,ED50,Mus musculus [7],> 130 mg/kg
same,Decrease,Rattus norvegicus [15],32%
C[S+]([O-])c1nc(-c2ccc(Cl)cc2)c(-c2ccc(Cl)cc2)[nH]1 (stereo not drawn),ED50,Mus musculus [16],49 mg/kg
same,ED50,Rattus norvegicus [4],2.5 mg/kg
COc1ccc(-c2nc(SC(F)F)[nH]c2-c2ccc(OC)cc2)cc1,ED50,Mus musculus [17],112 mg/kg
CCCS(=O)(=O)c1nc(-c2ccc(OC)cc2)c(-c2ccc(OC)cc2)[nH]1,ED50,Mus musculus [18],40 mg/kg
same,ED50,Rattus norvegicus [4],9.5 mg/kg
CN(C)c1ccc(-c2[nH]c(SC(F)(F)C(F)F)nc2-c2ccccc2)cc1,ED50,Mus musculus [19],34 mg/kg
same,ED50,Rattus norvegicus [4],3 mg/kg
COc1ccc(-c2nc(S(=O)(=O)CC(C)=O)[nH]c2-c2ccc(OC)cc2)cc1,ED50,Mus musculus [20],26 mg/kg
same,ED50,Rattus norvegicus [4],20 mg/kg
CS(=O)(=O)c1nc(-c2cccc(Cl)c2)c(-c2ccccc2)[nH]1,ED50,Mus musculus [7],> 130 mg/kg
same,Decrease,Rattus norvegicus [21],55%
COc1ccc(-c2nc([S+]([O-])C(F)(F)F)[nH]c2-c2ccc(OC)cc2)cc1 (stereo not drawn),ED50,Mus musculus [22],37 mg/kg
same,ED50,Rattus norvegicus [4],3 mg/kg
COc1ccc(-c2nc(SC(F)(F)C(F)Br)[nH]c2-c2ccc(OC)cc2)cc1 (stereo not drawn),ED50,Mus musculus [23],59 mg/kg
same,ED50,Rattus norvegicus [4],10 mg/kg
COc1ccc(-c2nc(S(=O)(=O)C(F)(F)C(F)Br)[nH]c2-c2ccc(OC)cc2)cc1 (stereo not drawn),ED50,Mus musculus [24],0.3 mg/kg
O=S(=O)(CC(F)(F)F)c1nc(-c2ccc(Cl)cc2)c(-c2ccc(Cl)cc2)[nH]1,ED50,Mus musculus [25],10 mg/kg
same,ED50,Rattus norvegicus [4],10 mg/kg
[O-][S+](c1nc(-c2ccc(Cl)c(Cl)c2)c(-c2ccccc2)[nH]1)C(F)(F)C(F)F (stereo not drawn),ED50,Mus musculus [26],52 mg/kg
same,ED50,Rattus norvegicus [4],0.45 mg/kg
O=S(=O)(c1nc(-c2ccccc2)c(-c2ccccc2)[nH]1)C(F)(F)CF,ED50,Mus musculus [27],5.6 mg/kg
same,ED50,Rattus norvegicus [4],0.14 mg/kg
O=S(=O)(c1nc(-c2ccc(F)cc2)c(-c2ccccc2)[nH]1)C(F)(F)C(F)F,ED50,Mus musculus [28],0.86 mg/kg
same,ED50,Rattus norvegicus [4],0.03 mg/kg
COc1ccc(-c2[nH]c(S(=O)(=O)C(F)(F)F)nc2-c2ccc(F)cc2)cc1,ED50,Mus musculus [29],0.12 mg/kg
O=S(=O)(c1nc(-c2ccccc2)c(-c2ccccc2)[nH]1)C(F)(F)C(Cl)Cl,ED50,Mus musculus [30],34.2 mg/kg
same,ED50,Rattus norvegicus [4],1.7 mg/kg
